# Measurements reported in ChEMBL document CHEMBL3414496, “Synthesis and biological evaluation of novel 2-heteroarylimino-1,3-thiazolidin-4-ones as potential anti-tumor agents” (Eur J Med Chem, 2015).
# Active and inactive are the calls of the source. The calls are words filed in the database; no cut-off is given here.
# Tested on: HT-29
# Assay: Induction of cell cycle arrest in human HT-29 cells assessed as accumulation at S phase by propidium iodide staining based flow cytometry (reference value: 23.9 +/- 0.3%)
# Assay type: functional
# Details: not given
row,Compound,Activity [%]
1,COc1ccc(/C=C2\S/C(=N\c3csc(-c4ccc(Cl)cc4)c3)NC2=O)cc1,18.2

# Tested on: HT-29
# Assay: Induction of cell cycle arrest in human HT-29 cells assessed as accumulation at G2/M phase by propidium iodide staining based flow cytometry (reference value: 30 +/- 2%)
# Assay type: functional
# Details: not given
row,Compound,Activity [%]
1,COc1ccc(/C=C2\S/C(=N\c3csc(-c4ccc(Cl)cc4)c3)NC2=O)cc1,80.6

# Tested on: HT-29
# Assay: Induction of chromatin condensation in human HT-29 cells incubated for 2 days by DAPI staining based UV fluorescent microscopy
# Assay type: functional, cell-based
# Details: not given
# How it was run: (§1)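 HT29 cells in 35 mm dishes treated over two days, fixed in 70% ethanol for 5 min and rinsed with PBS. Stained with 1 µM DAPI in PBS for 15 min and imaged by UV fluorescence microscopy for nuclear morphology.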
row,Compound,Activity
1,COc1ccc(/C=C2\S/C(=N\c3nc(-c4ccc(Cl)cc4)cs3)NC2=O)cc1,Active
2,COc1ccc(/C=C2\S/C(=N\c3csc(-c4ccc(Cl)cc4)c3)NC2=O)cc1,Active
3,CN(C)c1ccc(/C=C2\S/C(=N\c3nc(-c4ccc(Cl)cc4)cs3)NC2=O)cc1,Active

# Tested on: HT-29
# Assay: Induction of nuclear fragmentation in human HT-29 cells incubated for 2 days by DAPI staining based UV fluorescent microscopy
# Assay type: functional, cell-based
# Details: not given
# How it was run: as §1
row,Compound,Activity
1,COc1ccc(/C=C2\S/C(=N\c3nc(-c4ccc(Cl)cc4)cs3)NC2=O)cc1,Active
2,COc1ccc(/C=C2\S/C(=N\c3csc(-c4ccc(Cl)cc4)c3)NC2=O)cc1,Active
3,CN(C)c1ccc(/C=C2\S/C(=N\c3nc(-c4ccc(Cl)cc4)cs3)NC2=O)cc1,Active

# Tested on: HT-29
# Assay: Induction of mitochondrial membrane potential loss in human HT-29 cells incubated for 2 days by JC1 staining based UV fluorescent microscopy
# Assay type: functional, cell-based
# Details: not given
# How it was run: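 HT29 cells in dishes exposed to test agents, then 1 µM JC-1 added to the medium for 15 min at 37°C. Cells washed with warm PBS and imaged by fluorescence microscopy for J-aggregates (red channel). 50 µM CCCP for 15 min served as depolarization control.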
row,Compound,Activity
1,COc1ccc(/C=C2\S/C(=N\c3nc(-c4ccc(Cl)cc4)cs3)NC2=O)cc1,Active
2,COc1ccc(/C=C2\S/C(=N\c3csc(-c4ccc(Cl)cc4)c3)NC2=O)cc1,Active
3,CN(C)c1ccc(/C=C2\S/C(=N\c3nc(-c4ccc(Cl)cc4)cs3)NC2=O)cc1,Active

# Tested on: HT-29
# Assay: Induction of ROS generation in human HT-29 cells at cytotoxic IC50 level after 4 hrs by DCF-DA staining based fluorescence assay
# Assay type: functional, cell-based
# Details: not given
# How it was run: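 HT29 cells treated two days after seeding, then loaded with 50 µM DCF-DA for 15 min at 37°C. Cells trypsinized, washed and resuspended in PBS, and 30 000 cells/sample read by flow cytometry (FL-1). Expressed as % of DMSO-treated cells; […] for 1 h served as positive control. Triplicates from three independent experiments.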
row,Compound,Activity
1,COc1ccc(/C=C2\S/C(=N\c3csc(-c4ccc(Cl)cc4)c3)NC2=O)cc1,Active

# Tested on: HT-29
# Assay: Induction of autophagy in human HT-29 cells assessed as increase in acidic vesicles by acridine orange staining based flow cytometry
# Assay type: functional, cell-based
# Details: not given
# How it was run: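 HT29 cells treated for two days with daily medium changes, stained with 1 µg/ml acridine orange for 15 min, then trypsinized and suspended in PBS. FL-3 fluorescence read by flow cytometry on 30 000 cells/sample and expressed in arbitrary units relative to DMSO-treated cells. Triplicates from three independent experiments.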
row,Compound,Activity
1,COc1ccc(/C=C2\S/C(=N\c3nc(-c4ccc(Cl)cc4)cs3)NC2=O)cc1,Active
2,COc1ccc(/C=C2\S/C(=N\c3csc(-c4ccc(Cl)cc4)c3)NC2=O)cc1,Active
3,CN(C)c1ccc(/C=C2\S/C(=N\c3nc(-c4ccc(Cl)cc4)cs3)NC2=O)cc1,Active

# Tested on: HT-29
# Assay: Induction of autophagy in human HT-29 cells assessed as increase in beclin-1 protein expression by Western blotting method
# Assay type: functional, cell-based
# Details: not given
# How it was run: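 HT29 cells in flasks treated over two days. Total protein homogenates immunoblotted with anti-beclin-1 (1:500), with GAPDH as loading control.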
row,Compound,Activity
1,COc1ccc(/C=C2\S/C(=N\c3nc(-c4ccc(Cl)cc4)cs3)NC2=O)cc1,Active
2,COc1ccc(/C=C2\S/C(=N\c3csc(-c4ccc(Cl)cc4)c3)NC2=O)cc1,Active
3,CN(C)c1ccc(/C=C2\S/C(=N\c3nc(-c4ccc(Cl)cc4)cs3)NC2=O)cc1,Active

# Tested on: HT-29
# Assay: Induction of redox status changes in human HT-29 cells assessed as RNS content by DAF-2DA staining based fluorescence assay (reference value: 100%)
# Assay type: functional
# Details: not given
# How it was run: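 HT29 cells treated two days after seeding, then loaded with 1 µM DAF-2DA for 30 min at 37°C. Cells trypsinized and resuspended in PBS, and 30 000 cells/sample measured by flow cytometry (FL-1). Expressed as % of DMSO-treated cells. Triplicates from three independent experiments.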
row,Compound,Activity [%]
1,COc1ccc(/C=C2\S/C(=N\c3nc(-c4ccc(Cl)cc4)cs3)NC2=O)cc1,103.3
2,COc1ccc(/C=C2\S/C(=N\c3csc(-c4ccc(Cl)cc4)c3)NC2=O)cc1,169.7
3,CN(C)c1ccc(/C=C2\S/C(=N\c3nc(-c4ccc(Cl)cc4)cs3)NC2=O)cc1,144.4

# Tested on: HT-29
# Assay: Induction of redox status changes in human HT-29 cells assessed as RNS content by DHR123 staining based fluorescence assay (reference value: 100%)
# Assay type: functional
# Details: not given
# How it was run: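 HT29 cells treated two days after seeding, then loaded with 25 µM DHR for 20 min at 37°C. Cells trypsinized and resuspended in PBS, and 30 000 cells/sample read by flow cytometry (FL-1). Expressed as % of DMSO controls. Triplicates from three independent experiments.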
row,Compound,Activity [%]
1,COc1ccc(/C=C2\S/C(=N\c3nc(-c4ccc(Cl)cc4)cs3)NC2=O)cc1,80.9
2,COc1ccc(/C=C2\S/C(=N\c3csc(-c4ccc(Cl)cc4)c3)NC2=O)cc1,85.9
3,CN(C)c1ccc(/C=C2\S/C(=N\c3nc(-c4ccc(Cl)cc4)cs3)NC2=O)cc1,157.6

# Tested on: HT-29
# Assay: Induction of redox status changes in human HT-29 cells assessed as GSH content by fluorescence based microtiter plate method (reference value: 100%)
# Assay type: functional
# Details: not given
# How it was run: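 HT29 cells exposed 48 h after seeding for 24 h, then extracted into ice-cold 10% perchloric acid with 2 mM EDTA and spun at 15 000 g. GSH in the supernatant measured by a fluorescence microtiter plate method; pellet protein measured by modified Lowry. Values in nmol GSH/mg protein, shown as % of DMSO controls. Triplicates from three experiments.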
row,Compound,Activity [%]
1,COc1ccc(/C=C2\S/C(=N\c3nc(-c4ccc(Cl)cc4)cs3)NC2=O)cc1,117
2,COc1ccc(/C=C2\S/C(=N\c3csc(-c4ccc(Cl)cc4)c3)NC2=O)cc1,88.8
3,CN(C)c1ccc(/C=C2\S/C(=N\c3nc(-c4ccc(Cl)cc4)cs3)NC2=O)cc1,109.1

# Tested on: HT-29
# Assay: Inhibition of cell growth in human HT-29 cells assessed as mitotic index ratio in absence of 1 mM ascorbic acid (reference value: 1)
# Assay type: functional
# Details: not given
# How it was run: (§2)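 HT29 cells treated daily from 48 h after seeding, over three days with daily medium changes, in 0.1% (v/v) DMSO vehicle. Cells trypsinised, mixed 1:1 with 0.04% trypan blue, and living cells counted by haemocytometer under microscope. Mitotic index is treated count relative to DMSO control. Triplicate determinations, two independent experiments, mean ± S.E.M.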
row,Compound,Ratio
1,COc1ccc(/C=C2\S/C(=N\c3csc(-c4ccc(Cl)cc4)c3)NC2=O)cc1,0.03
2,CN(C)c1ccc(/C=C2\S/C(=N\c3nc(-c4ccc(Cl)cc4)cs3)NC2=O)cc1,0.13

# Tested on: HT-29
# Assay: Inhibition of cell growth in human HT-29 cells assessed as mitotic index ratio in presence of 1 mM ascorbic acid (reference value: 1.12 +/- 0.03)
# Assay type: functional
# Details: not given
row,Compound,Ratio
1,COc1ccc(/C=C2\S/C(=N\c3csc(-c4ccc(Cl)cc4)c3)NC2=O)cc1,0.03

# Tested on: HT-29
# Assay: Cytotoxicity against human HT-29 cells after 72 hrs by MTT assay
# Assay type: functional, cell-based
# Details: HT-29, 72 h
# How it was run: (§3)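 Cells seeded at 10^4/well, exposed 24 h later to graded concentrations (0.01–100 µM) for 72 h at 37°C; MTT 0.5 mg/ml for 2 h, formazan dissolved in DMSO, absorbance at 570 nm. […] Colon lines in DMEM, breast lines in RPMI, both with 10% FCS.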
row,Compound,IC50 [µM]
1,COc1ccc(/C=C2\S/C(=N\c3nc(-c4ccc(Cl)cc4)cs3)NC2=O)cc1,0.4
2,COc1ccc(/C=C2\S/C(=N\c3csc(-c4ccc(Cl)cc4)c3)NC2=O)cc1,3.8
3,CN(C)c1ccc(/C=C2\S/C(=N\c3nc(-c4ccc(Cl)cc4)cs3)NC2=O)cc1,0.5

# Tested on: not listed separately
# Assay: Cytotoxicity against human HCT116 cells after 72 hrs by MTT assay
# Assay type: functional, cell-based
# Details: HCT-116, 72 h
# How it was run: as §3
row,Compound,IC50 [µM]
1,COc1ccc(/C=C2\S/C(=N\c3nc(-c4ccc(Cl)cc4)cs3)NC2=O)cc1,0.4
2,COc1ccc(/C=C2\S/C(=N\c3csc(-c4ccc(Cl)cc4)c3)NC2=O)cc1,1.3
3,CN(C)c1ccc(/C=C2\S/C(=N\c3nc(-c4ccc(Cl)cc4)cs3)NC2=O)cc1,0.2

# Tested on: SW-620
# Assay: Cytotoxicity against human SW620 cells after 72 hrs by MTT assay
# Assay type: functional, cell-based
# Details: SW-620, 72 h
# How it was run: as §3
row,Compound,IC50 [µM]
1,COc1ccc(/C=C2\S/C(=N\c3nc(-c4ccc(Cl)cc4)cs3)NC2=O)cc1,0.05
2,COc1ccc(/C=C2\S/C(=N\c3csc(-c4ccc(Cl)cc4)c3)NC2=O)cc1,28.1
3,CN(C)c1ccc(/C=C2\S/C(=N\c3nc(-c4ccc(Cl)cc4)cs3)NC2=O)cc1,0.2

# Tested on: MCF7
# Assay: Cytotoxicity against human MCF7 cells after 72 hrs by MTT assay
# Assay type: functional, cell-based
# Details: MCF7, 72 h
# How it was run: as §3
row,Compound,IC50 [µM]
1,COc1ccc(/C=C2\S/C(=N\c3nc(-c4ccc(Cl)cc4)cs3)NC2=O)cc1,0.1
2,COc1ccc(/C=C2\S/C(=N\c3csc(-c4ccc(Cl)cc4)c3)NC2=O)cc1,1
3,CN(C)c1ccc(/C=C2\S/C(=N\c3nc(-c4ccc(Cl)cc4)cs3)NC2=O)cc1,0.1

# Tested on: MDA-MB-231
# Assay: Cytotoxicity against human MDA-MB-231 cells after 72 hrs by MTT assay
# Assay type: functional, cell-based
# Details: MDA-MB-231, 72 h
# How it was run: as §3
row,Compound,IC50 [µM]
1,COc1ccc(/C=C2\S/C(=N\c3nc(-c4ccc(Cl)cc4)cs3)NC2=O)cc1,0.3
2,COc1ccc(/C=C2\S/C(=N\c3csc(-c4ccc(Cl)cc4)c3)NC2=O)cc1,1.2
3,CN(C)c1ccc(/C=C2\S/C(=N\c3nc(-c4ccc(Cl)cc4)cs3)NC2=O)cc1,0.3

# Tested on: HT-29
# Assay: Growth inhibition of human HT-29 cells at cytotoxic IC50 level after 3 days by trypan blue dye exclusion assay
# Assay type: functional
# Details: not given
# How it was run: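 HT29 cells treated 48 h after seeding, dosed daily with daily medium change over three days; drug diluted in DMSO, controls 0.1% (v/v) DMSO. Cells trypsinized, mixed 1:1 with 0.04% trypan blue, live cells counted by hematimeter. Reported as mitotic index (treated/DMSO count); triplicates from two independent experiments.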
row,Compound,growth inhibition (GI) [%]
1,COc1ccc(/C=C2\S/C(=N\c3nc(-c4ccc(Cl)cc4)cs3)NC2=O)cc1,<25
2,COc1ccc(/C=C2\S/C(=N\c3csc(-c4ccc(Cl)cc4)c3)NC2=O)cc1,90
3,CN(C)c1ccc(/C=C2\S/C(=N\c3nc(-c4ccc(Cl)cc4)cs3)NC2=O)cc1,<25

# Tested on: HT-29
# Assay: Reduction in cell growth of human HT-29 cells at cytotoxic IC50 level after 3 days by trypan blue dye exclusion assay
# Assay type: functional, cell-based
# Details: not given
# How it was run: as §2
row,Compound,inhibition
1,COc1ccc(/C=C2\S/C(=N\c3csc(-c4ccc(Cl)cc4)c3)NC2=O)cc1,Active

# Tested on: HT-29
# Assay: Induction of cell cycle arrest in human HT-29 cells assessed as accumulation at subG1 phase by propidium iodide staining based flow cytometry (reference value: 6.9 +/- 0.5%)
# Assay type: functional
# Details: not given
row,Compound,Activity [%]
1,COc1ccc(/C=C2\S/C(=N\c3csc(-c4ccc(Cl)cc4)c3)NC2=O)cc1,21.6

# Tested on: HT-29
# Assay: Induction of redox status changes in human HT-29 cells assessed as ROS content in absence of 1 mM ascorbic acid by DCF-DA staining based fluorescence assay (reference value: 100%)
# Details: not given
row,Compound,Activity [%]
1,COc1ccc(/C=C2\S/C(=N\c3csc(-c4ccc(Cl)cc4)c3)NC2=O)cc1,123.1
2,CN(C)c1ccc(/C=C2\S/C(=N\c3nc(-c4ccc(Cl)cc4)cs3)NC2=O)cc1,252.5

# Tested on: HT-29
# Assay: Induction of redox status changes in human HT-29 cells assessed as ROS content in presence of 1 mM ascorbic acid by DCF-DA staining based fluorescence assay (reference value: 65.7 +/- 4.7%)
# Details: not given
row,Compound,Activity [%]
1,COc1ccc(/C=C2\S/C(=N\c3csc(-c4ccc(Cl)cc4)c3)NC2=O)cc1,97
